Most compounds without a hit are left out; they make up all but 1.5% or so of the library.
APJ antagonist: APJ receptor antagonism; P35414; CHO-K1 APJ beta-arrestin complementation, luminescence; inhibition, % at 20 µM; actives 0.32% (n = 330,000); AID 2521;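 active = inhibition above about 40% at 20 µM, limit read from the data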;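 also: cells challenged with 10 nM apelin-13 agonist together with compound; plate controls were apelin-13 plus DMSO wells for no effect and DMSO wells lacking apelin-13 for full effect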
APJ ag: agonists of human APJ apelin receptor; P35414; CHO-K1 APJ PathHunter beta-arrestin, luminescence; 0% DMSO wells, 100% apelin; activation, % at 20 µM; actives 0.11% (n = 330,000);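 active = activation more than six SD over the plate average, tested at 20 µM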;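 also: 0% = DMSO alone and 100% = apelin-13 at 10 nM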
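system = engineered CHO-K1 APJ arrestin reporter cells | input = 1000 cells per well | timing = overnight seeding, 90 min compound at 25 °C, 1 h detection | measured by = enzyme-fragment complementation luminescence | read-out = beta-arrestin recruitment to APJ as agonist activity, luminescent signal | control set = negative DMSO alone, positive Apelin-13 at 10 nM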
CXCR6 block: blocks human CXCR6 beta-arrestin recruitment | inhibition, % at 20 µM | O00574 | actives 0.36% (n = 360,000) | CHO-K1 PathHunter CXCR6 beta-arrestin, luminescence; in the data active = inhibition above about 34%, passing the limit was not always enough;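 also: antagonist mode with CXCL16 agonist at 10 nM final; 0% = 10 nM CXCL16 with DMSO and 100% = unstimulated wells without agonist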
Target sequence (O00574 whole entry, looked up): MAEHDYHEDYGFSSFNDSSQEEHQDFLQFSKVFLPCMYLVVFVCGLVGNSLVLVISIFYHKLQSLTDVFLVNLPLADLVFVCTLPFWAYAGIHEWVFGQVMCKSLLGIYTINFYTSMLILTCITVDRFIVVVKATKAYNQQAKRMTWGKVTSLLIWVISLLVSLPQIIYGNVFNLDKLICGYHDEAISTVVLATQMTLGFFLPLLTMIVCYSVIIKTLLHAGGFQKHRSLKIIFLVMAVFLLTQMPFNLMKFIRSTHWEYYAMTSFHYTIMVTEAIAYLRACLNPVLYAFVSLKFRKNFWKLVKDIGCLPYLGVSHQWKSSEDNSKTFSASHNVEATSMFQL
CCR6 antag: antagonists of human CCR6 receptor; CHO-K1 CCR6 PathHunter beta-arrestin, luminescence, CCL20-stimulated; inhibition, % at 20 µM; actives 0.49% (n = 340,000); AID 493098;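 active = compounds whose inhibition of the agonist-driven luminescence signal at 20 µM reaches about 50%, limit read from the data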;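 also: cells stimulated with CCL20 at 14 nM final; plate controls were DMSO with CCL20 for no effect and DMSO without agonist for full effect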
EBI2 antag: blocks human EBI2 receptor beta-arrestin signaling; P32249; EBI2 beta-arrestin recruitment, luminescence, 7a,25-OHC stimulated; inhibition, % at 5 µM; actives 0.81% (n = 360,000); in the data active = inhibition above about 38%;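 also: enzyme fragment complementation signal reports receptor beta-arrestin coupling in cells; 0% = agonist plus DMSO wells and 100% = wells without agonist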
EBI2 antag conf: confirmation of human EBI2 receptor antagonists. actives 29% (n = 2,400). shares compounds with EBI2 antag. EBI2 beta-arrestin luminescence, 7a,25-OHC antagonism. inhibition, % at 5 µM;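 active = inhibition of at least 50%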
EBI2 ag: EBI2 agonism counter-screen. activation, % at 5 µM. EBI2-expressing cells, agonist mode, luminescence, 60 min; 0% vehicle, 100% 7α,25-dihydroxycholesterol control. 2,400 tested, under 10 active. shares compounds with EBI2 antag;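 active = activation of at least 50%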
bGal counter: counter-screen for EBI2 antagonists: E. coli beta-galactosidase inhibition; purified beta-galactosidase, luminescent Galacton Star, 15 min; actives 1% (n = 2,400); shares compounds with EBI2 antag; AID 652176; inhibition, % at 5 µM;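 active = replicate-average signal at least 3 plate SD below neutral wells, shown as high inhibition, flagging enzyme-inhibiting false positives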;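 also: 0% = DMSO wells with enzyme and 100% = wells lacking enzyme; higher means stronger loss of beta-gal luminescence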
* = called active by the depositor; x = no result given.

SMILES	APJ antagonist	APJ ag	CXCR6 block	CCR6 antag	EBI2 antag	EBI2 antag conf	EBI2 ag	bGal counter
Cc1nc([N+](=O)[O-])c(Br)n1CC(=O)c1ccc(Cl)cc1	9	4	12	24	1	x	x	x
Cc1ccc(C(=O)c2cnc3cc4c(cc3c2S(=O)(=O)c2ccccc2)OCCO4)cc1	16	-2	11	7	18	x	x	x
COc1cc(OC)c(C=NNC(=S)NC23CC4CC(CC(C4)C2)C3)c(OC)c1	x	x	9	20	54*	12	0	-5
Cc1cc(Cl)ccc1Oc1ncc(-c2ccc(Cl)cc2)cn1	-21	4	-3	4	60*	44	2	8
Cc1ccccc1S(=O)(=O)N1C[C@H]2[C@H]3C(=O)N(C4CCCCC4)C(=O)[C@H]3CC(=O)[C@H]2[C@@H]1c1ccc(Cl)cc1	x	x	-6	x	0	x	x	x
Cc1ccc(CNC(=O)c2ccc(S(=O)(=O)N3CCCCC3)cc2)cc1	6	4	-2	7	64*	27	2	2
COc1cc2c(cc1NC(=S)NC(=O)/C=C/c1ccco1)oc1ccccc12	13	-5	-3	10	55*	51*	-2	-16
Cc1ccc(OCc2nnnn2-c2ccccc2)cc1	15	1	1	14	51*	33	1	7
O=C(c1ccco1)N1CCN(S(=O)(=O)c2cccs2)CC1	-11	-2	-2	-4	-14	x	x	x
CCOC(=O)c1c(NC(=O)C2=C(C)NC(=S)NC2c2ccc(F)cc2)sc(C)c1C (configuration not stated)	17	-2	-2	11	82*	53*	1	-3
COc1ccc(/C=C/C(=O)c2ccc3c4c(cccc24)CC3)cc1	-6	0	3	2	56*	36	2	4
C[C@@H]1CN([C@@H](C)CO)S(=O)(=O)c2ccc(Br)cc2O[C@@H]1CN(C)C(=O)C1CC1	x	x	-2	x	-7	x	x	x
CCOc1c(Cl)cc(C(=O)Nc2cccc(C(=O)O)c2)cc1Cl	23	-2	2	-9	-2	x	x	x
O=S(=O)(Cc1cc(Sc2ccc(Cl)cc2)nc(-c2ccccc2)n1)c1ccccc1	16	0	7	12	31	x	x	x
COc1ccc(NC(=O)NC2(C(=O)N3CCCC(C)C3)CCCCC2)cc1 (configuration not stated)	14	-3	10	-5	-9	x	x	x
O=C(COc1ccc(F)cc1)c1ccc2c(c1)CCCC2	4	-1	-8	27	47*	25	-2	-15
CC(C)N1CCN(c2ccc(S(=O)(=O)N3CCOCC3)cn2)CC1	-23	-4	0	4	-17	x	x	x
CCCNC(=O)C1CCC(CNS(=O)(=O)c2ccc3c(c2)N(C(C)=O)CCO3)CC1 (configuration not stated)	9	1	-3	-2	-3	x	x	x
Cc1cc2nc(-c3ccc(SCC(=O)Nc4nccs4)nc3)[nH]c2cc1C	x	x	-7	8	55*	45	0	-11
Nc1ccc2c(c1)C(=O)c1ccccc1-2	-2	-4	5	-1	-2	x	x	x
Cc1ccc(CNC(=O)C2CCN(S(=O)(=O)c3c(C)noc3/C=C/c3ccco3)CC2)cc1	-2	-4	11	16	65*	49	2	2
O=C(c1ccc2ccccc2c1)N1CCN(S(=O)(=O)/C=C/c2ccccc2)CC1	8	-3	1	21	90*	77*	0	-6
CCOC(=O)[C@H](C)N1[C@H](C)[C@H](c2ccccc2)Oc2ccc(Cl)cc2S1(=O)=O	x	x	2	30	46*	22	-1	-14
CCCn1c(SCC(=O)NCc2ccc(F)cc2)n[nH]c1=O	0	-1	1	5	-9	x	x	x

Screens from PubChem.
